Measured values: ChEMBL document CHEMBL4304782, “Antioxidant, Anti-inflammatory, and Neuroprotective Effects of Novel Vinyl Sulfonate Compounds as Nrf2 Activator” (ACS Med Chem Lett, 2019)
Activity calls are given as the source filed them. The calls are words filed in the database; no cut-off is given here.

Experiments:
[1] = target: T1, Nuclear factor erythroid 2-related factor 2 (Homo sapiens) (UniProt Q16236); assay: Activation of Nrf2 in human SH-SY5Y cells assessed as increase in GCLC level at 0.3 to 3 uM incubated for 6 to 24 hrs by Western blot analysis relative to control; format: cell-based
T1 sequence (whole entry): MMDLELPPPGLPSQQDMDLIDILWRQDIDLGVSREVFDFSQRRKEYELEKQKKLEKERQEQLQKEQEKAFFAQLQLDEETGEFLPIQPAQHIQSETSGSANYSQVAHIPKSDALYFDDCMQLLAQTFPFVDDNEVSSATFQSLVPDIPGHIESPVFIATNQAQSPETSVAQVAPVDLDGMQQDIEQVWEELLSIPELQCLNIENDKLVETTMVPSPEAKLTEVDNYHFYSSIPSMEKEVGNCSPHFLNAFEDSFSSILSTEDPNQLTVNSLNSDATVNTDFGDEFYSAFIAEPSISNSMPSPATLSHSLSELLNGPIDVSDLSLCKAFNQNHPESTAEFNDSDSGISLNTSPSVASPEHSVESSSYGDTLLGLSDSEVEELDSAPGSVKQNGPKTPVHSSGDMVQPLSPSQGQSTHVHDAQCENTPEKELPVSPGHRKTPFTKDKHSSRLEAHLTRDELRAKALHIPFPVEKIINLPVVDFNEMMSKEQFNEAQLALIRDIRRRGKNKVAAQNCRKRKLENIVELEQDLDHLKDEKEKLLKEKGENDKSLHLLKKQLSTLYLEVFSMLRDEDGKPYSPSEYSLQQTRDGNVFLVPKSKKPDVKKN
How it was run: (§1)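 SH-SY5Y neuroblastoma cells treated for 6 or 24 h, then harvested; NQO1, GCLM, GCLC protein by Western blot with β-actin loading control; at least duplicate cultures, averaged, fold of untreated control ± SEM; paired t test.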

BV-2 [2] = assay: Antiinflammatory activity in mouse BV2 cells assessed as reduction in LPS-induced iNOS level at 1 to 10 uM incubated for 6 hrs followed by LPS stimulation for 12 hrs by Western blot analysis; format: functional, cell-based
How it was run: (§2)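 BV-2 cells pretreated with compound 6 h, then stimulated with 1 μg/mL LPS for 12 h; protein and mRNA levels quantified relative to LPS-stimulated control; mean ± SD (n = 3); paired t test.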

BV-2 [3] = assay: Antiinflammatory activity in mouse BV2 cells assessed as reduction in LPS-induced COX2 level at 1 to 10 uM incubated for 6 hrs followed by LPS stimulation for 12 hrs by Western blot analysis; format: functional, cell-based; how it was run: as §2
BV-2 [4] = assay: Antiinflammatory activity in mouse BV2 cells assessed as reduction in LPS-induced iNOS expression at 3 to 10 uM incubated for 6 hrs followed by LPS stimulation for 12 hrs by RT-qPCR analysis; format: functional, cell-based; how it was run: as §2
BV-2 [5] = assay: Antiinflammatory activity in mouse BV2 cells assessed as reduction in LPS-induced IL-1beta expression at 3 to 10 uM incubated for 6 hrs followed by LPS stimulation for 12 hrs by RT-qPCR analysis; format: functional, cell-based; how it was run: as §2
BV-2 [6] = assay: Antiinflammatory activity in mouse BV2 cells assessed as reduction in LPS-induced NO production at 1 to 10 uM incubated for 24 hrs by ELISA; format: functional, cell-based
How it was run: (§3)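 BV-2 cells given compound together with 1 μg/mL LPS for 24 h; mediator levels expressed relative to LPS-stimulated control ± SEM; at least duplicate cultures; paired t test.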

BV-2 [7] = assay: Antiinflammatory activity in mouse BV2 cells assessed as reduction in LPS-induced IL-6 production incubated for 24 hrs by ELISA; format: functional, cell-based; how it was run: as §3
BV-2 [8] = assay: Antiinflammatory activity in mouse BV2 cells assessed as reduction in LPS-induced TNF-alpha production incubated for 24 hrs by ELISA; format: functional, cell-based; how it was run: as §3
Mus musculus [9] = assay: (§4) Anti-parkinson's activity in MPTP-induced C57Bl/6 mouse model of Parkinson's disease assessed as restoration of turning time at 20 mg/kg, po administered for 3 consecutive days prior and subsequent to MPTP administration (four injections of MPTP, 2 h intervals, 20 mg/kg, i.p. injection by vertical grid test; format: functional, organism-based
How it was run: (§5)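 Mice dosed 20 mg/kg p.o. (or vehicle) for 3 consecutive days before and after MPTP (four i.p. injections, 20 mg/kg, 2 h apart); vertical grid test (turning, descent, total time) and coat-hanger scoring; n = 10–12 per group; mean ± SEM; one-way ANOVA with Tukey's test.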

Mus musculus [10] = assay: as §4, with “descent” for “turning”; format: functional, organism-based; how it was run: as §5
Mus musculus [11] = assay: as §4, with “total” for “turning”; format: functional, organism-based; how it was run: as §5
Mus musculus [12] = assay: Anti-parkinson's activity in MPTP-induced C57Bl/6 mouse model of Parkinson's disease assessed as abnormal movement at 20 mg/kg, po administered for 3 consecutive days prior and subsequent to MPTP administration (four injections of MPTP, 2 h intervals, 20 mg/kg, i.p. injection by coat hanger test; format: functional, organism-based; how it was run: as §5
Mus musculus [13] = assay: Protection against MPTP-induced DAergic neurotoxicity in C57B/6 mouse model of Parkinson's disease assessed as […] at 20 mg/kg, po observed after 7 days by microscopic analysis; format: functional, organism-based
How it was run: (§6)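 MPTP mouse model with 20 mg/kg oral dosing; striatal and substantia nigra sections collected 7 days later and stained for tyrosine hydroxylase; striatal TH density and nigral TH-positive neuron counts; mean ± SEM; one-way ANOVA with Tukey's test.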

Mus musculus [14] = assay: Protection against MPTP-induced DAergic neurotoxicity in C57B/6 mouse model of Parkinson's disease assessed as restoration of TH-positive neurons cell density in striatum at 20 mg/kg, po observed after 7 days by microscopic analysis; format: functional, organism-based; how it was run: as §6
Mus musculus [15] = assay: Protection against MPTP-induced DAergic neurotoxicity in C57B/6 mouse model of Parkinson's disease assessed as restoration of TH-positive neurons cell density in SN at 20 mg/kg, po observed after 7 days by microscopic analysis; format: functional, organism-based; how it was run: as §6
Mus musculus [16] = assay: Protection against MPTP-induced DAergic neurotoxicity in C57BL/6 mouse model of Parkinson's disease assessed as reduction in SNpc microglial activation by measuring Iba1 fluorescent intensity at 20 mg/kg/day, administered for 7 consecutive days by TH/Iba1 double immunostaining-based assay; format: functional, organism-based; conditions: in the assay text read “administered for 3 consecutive days” for “administered for 7 consecutive days”
How it was run: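 Double immunofluorescence for TH and Iba-1 on coronal substantia nigra sections 10 days after i.p. MPTP; relative Iba-1 intensity compared, n = 9 per group; mean ± SEM; one-way ANOVA with Tukey's test.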

[17] = target: T1, Nuclear factor erythroid 2-related factor 2 (Homo sapiens); assay: Activation of Nrf2 in human SH-SY5Y cells assessed as increase in GCLM level incubated for 6 to 24 hrs by Western blot analysis; format: cell-based; how it was run: as §1
[18] = target: T1, Nuclear factor erythroid 2-related factor 2 (Homo sapiens); assay: Activation of Nrf2 in human SH-SY5Y cells assessed as increase in GCLC level incubated for 6 to 24 hrs by Western blot analysis; format: cell-based; how it was run: as §1

With `COc1ccccc1OS(=O)(=O)/C=C/c1ccccc1Cl` the fold change (FC) [1] was 1.5, the Activity (BV-2 [2]) was “Active” and the Activity (BV-2 [3]) was “Active”. The Activity (BV-2 [4]) was “Active”, the Activity (BV-2 [5]) was “Active” and the Activity (BV-2 [6]) was “Active”. For the same molecule, the Activity (BV-2 [7]) was “Dose-dependent effect”, the Activity (BV-2 [8]) was “Dose-dependent effect” and the Activity (Mus musculus [9]) was “Active”. The Activity (Mus musculus [10]) was “Active”, the Activity (Mus musculus [11]) was “Active” and the Activity (Mus musculus [12]) was “Active”. For the same molecule, the Activity (Mus musculus [13]) was “Active”, the Activity (Mus musculus [14]) was “Active” and the Activity (Mus musculus [15]) was “Active”. For the same molecule, the Activity (Mus musculus [16]) was “Active”, the Activity [17] was “Dose-dependent effect” and the Activity [18] was “Dose-dependent effect”.
